From ChEMBL document CHEMBL1926550, “Synthesis and antibacterial activity of naphthyridone derivatives containing mono/difluoro-methyloxime pyrrolidine scaffolds” (2012)
≈ marks a conversion by molar mass, not a printed value.

What was measured:
Type in all cases: functional
[1] = test system: Escherichia coli; experiment: Antibacterial activity against Escherichia coli 10-1 after 18 hrs by two fold serial dilution method; details: 10-1, 18 h
How it was run: (§1)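 Agar two-fold serial dilution in melted Mueller-Hinton agar, final concentrations 128 down to 0.008 μg/mL. Plates inoculated with 10⁴ cfu and incubated at 35 °C for 18 h. MIC taken as the lowest concentration giving no visible growth on the plate.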

[2] = test system: Escherichia coli; experiment: Antibacterial activity against Escherichia coli 10-2 after 18 hrs by two fold serial dilution method; details: 10-2, 18 h; how it was run: as §1
[3] = test system: Escherichia coli; experiment: Antibacterial activity against Escherichia coli 10-3 after 18 hrs by two fold serial dilution method; details: 10-3, 18 h; how it was run: as §1
[4] = test system: Klebsiella pneumoniae; experiment: Antibacterial activity against Klebsiella pneumoniae 09-2 after 18 hrs by two fold serial dilution method; details: 09-2, 18 h; how it was run: as §1
[5] = test system: Klebsiella pneumoniae; experiment: Antibacterial activity against Klebsiella pneumoniae 10-1 after 18 hrs by two fold serial dilution method; details: 10-1, 18 h; how it was run: as §1
[6] = test system: Klebsiella pneumoniae; experiment: Antibacterial activity against Klebsiella pneumoniae 10-3 after 18 hrs by two fold serial dilution method; details: 10-3, 18 h; how it was run: as §1
[7] = test system: Pseudomonas aeruginosa; experiment: Antibacterial activity against Pseudomonas aeruginosa ATCC 27853 after 18 hrs by two fold serial dilution method; details: ATCC 27853, 18 h; how it was run: as §1
[8] = test system: Pseudomonas aeruginosa; experiment: Antibacterial activity against Pseudomonas aeruginosa 10-1 after 18 hrs by two fold serial dilution method; details: 10-1, 18 h; how it was run: as §1
[9] = test system: Pseudomonas aeruginosa; experiment: Antibacterial activity against Pseudomonas aeruginosa 10-2 after 18 hrs by two fold serial dilution method; details: 10-2, 18 h; how it was run: as §1
[10] = test system: Pseudomonas aeruginosa; experiment: Antibacterial activity against Pseudomonas aeruginosa 10-3 after 18 hrs by two fold serial dilution method; details: 10-3, 18 h; how it was run: as §1
[11] = test system: Staphylococcus epidermidis; experiment: Antibacterial activity against methicillin-resistant Staphylococcus epidermidis 10-4 after 18 hrs by two fold serial dilution method; details: 10-4, 18 h
How it was run: (§2)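 Agar two-fold serial dilution in melted Mueller-Hinton agar, 128 to 0.008 μg/mL. Plates inoculated with 10⁴ cfu, incubated 35 °C for 18 h. MIC taken as lowest concentration giving no visible growth on the plate.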

[12] = test system: Staphylococcus aureus; experiment: Antibacterial activity against methicillin-resistant Staphylococcus aureus 10-2 infected KM mouse systemic infection model assessed as decrease in mouse mortality administered orally twice after 1 and 4 hrs post infection measured up to 7 days; details: 10-2, po
How it was run: (§3)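 Strains grown on MH agar at 35 °C for 18 h, suspended in gastric mucin. Male KM mice (19–21 g), groups of 10, infected intraperitoneally with 0.5 mL at 5–10× MLD. Four oral dose levels per drug at 1 and 4 h post infection. Mortality followed 7 days; ED50 with 95% confidence limits by Bliss method.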

[13] = test system: Staphylococcus epidermidis; experiment: Antibacterial activity against methicillin-resistant Staphylococcus epidermidis 10-4 infected KM mouse systemic infection model assessed as decrease in mouse mortality administered orally twice after 1 and 4 hrs post infection measured up to 7 days; details: 10-4, po; how it was run: as §3
[14] = test system: Escherichia coli; experiment: Antibacterial activity against Escherichia coli 10-2 infected KM mouse systemic infection model assessed as decrease in mouse mortality administered orally twice after 1 and 4 hrs post infection measured up to 7 days; details: 10-2, po; how it was run: as §3
[15] = test system: Klebsiella pneumoniae; experiment: Antibacterial activity against Klebsiella pneumoniae 10-3 infected KM mouse systemic infection model assessed as decrease in mouse mortality administered orally twice after 1 and 4 hrs post infection measured up to 7 days; details: 10-3, po; how it was run: as §3
[16] = test system: Pseudomonas aeruginosa; experiment: Antibacterial activity against Pseudomonas aeruginosa 10-1 infected KM mouse systemic infection model assessed as decrease in mouse mortality administered orally twice after 1 and 4 hrs post infection measured up to 7 days; details: 10-1, po; how it was run: as §3
[17] = test system: Staphylococcus epidermidis; experiment: Ratio of ciprofloxacin ED50 to compound ED50 for methicillin-resistant Staphylococcus epidermidis 10-4 infected KM mouse systemic infection model
[18] = test system: Staphylococcus epidermidis; experiment: Ratio of gemifloxacin ED50 to compound ED50 for methicillin-resistant Staphylococcus epidermidis 10-4 infected KM mouse systemic infection model
[19] = test system: Enterococcus faecium; experiment: Antibacterial activity against Enterococcus faecium 09-1 after 18 hrs by two fold serial dilution method; details: 09-1, 18 h; how it was run: as §1
[20] = test system: Staphylococcus aureus; experiment: Antibacterial activity against Staphylococcus aureus ATCC 25923 after 18 hrs by two fold serial dilution method; details: ATCC 25923, 18 h; how it was run: as §1
[21] = test system: Staphylococcus aureus; experiment: Antibacterial activity against methicillin-resistant Staphylococcus aureus 10-1 after 18 hrs by two fold serial dilution method; details: 10-1, 18 h; how it was run: as §2
[22] = test system: Staphylococcus aureus; experiment: Antibacterial activity against methicillin-resistant Staphylococcus aureus 10-2 after 18 hrs by two fold serial dilution method; details: 10-2, 18 h; how it was run: as §2
[23] = test system: Staphylococcus aureus; experiment: Antibacterial activity against methicillin-resistant Staphylococcus aureus 10-3 after 18 hrs by two fold serial dilution method; details: 10-3, 18 h; how it was run: as §2
[24] = test system: Staphylococcus aureus; experiment: Antibacterial activity against methicillin-resistant Staphylococcus aureus 10-4 after 18 hrs by two fold serial dilution method; details: 10-4, 18 h; how it was run: as §2
[25] = test system: Staphylococcus aureus; experiment: Antibacterial activity against methicillin-sensitive Staphylococcus aureus 10-1 after 18 hrs by two fold serial dilution method; details: 10-1, 18 h; how it was run: as §1
[26] = test system: Staphylococcus aureus; experiment: Antibacterial activity against methicillin-sensitive Staphylococcus aureus 10-2 after 18 hrs by two fold serial dilution method; details: 10-2, 18 h; how it was run: as §1
[27] = test system: Staphylococcus aureus; experiment: Antibacterial activity against methicillin-sensitive Staphylococcus aureus 10-3 after 18 hrs by two fold serial dilution method; details: 10-3, 18 h; how it was run: as §1
[28] = test system: Staphylococcus aureus; experiment: Antibacterial activity against methicillin-sensitive Staphylococcus aureus 10-4 after 18 hrs by two fold serial dilution method; details: 10-4, 18 h; how it was run: as §1
[29] = test system: Staphylococcus aureus; experiment: Antibacterial activity against methicillin-sensitive Staphylococcus aureus 10-5 after 18 hrs by two fold serial dilution method; details: 10-5, 18 h; how it was run: as §1
[30] = test system: Staphylococcus aureus; experiment: Antibacterial activity against methicillin-sensitive Staphylococcus aureus 10-6 after 18 hrs by two fold serial dilution method; details: 10-6, 18 h; how it was run: as §1
[31] = test system: Staphylococcus epidermidis; experiment: Antibacterial activity against methicillin-resistant Staphylococcus epidermidis 10-1 after 18 hrs by two fold serial dilution method; details: 10-1, 18 h; how it was run: as §2
[32] = test system: Staphylococcus epidermidis; experiment: Antibacterial activity against methicillin-resistant Staphylococcus epidermidis 10-2 after 18 hrs by two fold serial dilution method; details: 10-2, 18 h; how it was run: as §2
[33] = test system: Staphylococcus epidermidis; experiment: Antibacterial activity against methicillin-sensitive Staphylococcus epidermidis 10-1 after 18 hrs by two fold serial dilution method; details: 10-1, 18 h; how it was run: as §1
[34] = test system: Staphylococcus epidermidis; experiment: Antibacterial activity against methicillin-sensitive Staphylococcus epidermidis 10-2 after 18 hrs by two fold serial dilution method; details: 10-2, 18 h; how it was run: as §1
[35] = test system: Streptococcus pneumoniae; experiment: Antibacterial activity against Streptococcus pneumoniae 10-1 after 18 hrs by two fold serial dilution method; details: 10-1, 18 h; how it was run: as §1
[36] = test system: Enterococcus faecium; experiment: Antibacterial activity against Enterococcus faecium 09-2 after 18 hrs by two fold serial dilution method; details: 09-2, 18 h; how it was run: as §1
[37] = test system: Enterococcus faecium; experiment: Antibacterial activity against Enterococcus faecium 09-3 after 18 hrs by two fold serial dilution method; details: 09-3, 18 h; how it was run: as §1
[38] = test system: Enterococcus faecium; experiment: Antibacterial activity against Enterococcus faecium 09-4 after 18 hrs by two fold serial dilution method; details: 09-4, 18 h; how it was run: as §1
[39] = test system: Enterococcus faecium; experiment: Antibacterial activity against Enterococcus faecium 09-5 after 18 hrs by two fold serial dilution method; details: 09-5, 18 h; how it was run: as §1
[40] = test system: Enterococcus faecium; experiment: Antibacterial activity against Enterococcus faecium 09-6 after 18 hrs by two fold serial dilution method; details: 09-6, 18 h; how it was run: as §1
[41] = test system: Enterococcus faecalis; experiment: Antibacterial activity against Enterococcus faecalis 09-1 after 18 hrs by two fold serial dilution method; details: 09-1, 18 h; how it was run: as §1
[42] = test system: Enterococcus faecalis; experiment: Antibacterial activity against Enterococcus faecalis 09-2 after 18 hrs by two fold serial dilution method; details: 09-2, 18 h; how it was run: as §1
[43] = test system: Escherichia coli; experiment: Antibacterial activity against Escherichia coli ATCC 25922 after 18 hrs by two fold serial dilution method; details: ATCC 25922, 18 h; how it was run: as §1
[44] = test system: Escherichia coli; experiment: Antibacterial activity against Escherichia coli 09-1 after 18 hrs by two fold serial dilution method; details: 09-1, 18 h; how it was run: as §1
[45] = test system: Escherichia coli; experiment: Antibacterial activity against Escherichia coli 09-2 after 18 hrs by two fold serial dilution method; details: 09-2, 18 h; how it was run: as §1
[46] = test system: Escherichia coli; experiment: Antibacterial activity against Escherichia coli 09-3 after 18 hrs by two fold serial dilution method; details: 09-3, 18 h; how it was run: as §1

SMILES: NCC1CN(c2nc3c(cc2F)c(=O)c(C(=O)O)cn3C2CC2)C/C1=N\OCF (racemic)
- MIC [1]: 32 mg/L (≈ 78.6 µM)
- MIC [2]: 0.5 mg/L (≈ 1.23 µM)
- MIC [3]: 16 mg/L (≈ 39.3 µM)
- MIC [4]: 32 mg/L (≈ 78.6 µM)
- MIC [5]: 0.03 mg/L (≈ 0.0736 µM)
- MIC [6]: 0.5 mg/L (≈ 1.23 µM)
- MIC [7]: 0.5 mg/L (≈ 1.23 µM)
- MIC [8]: 0.5 mg/L (≈ 1.23 µM)
- MIC [9]: 32 mg/L (≈ 78.6 µM)
- MIC [10]: 4 mg/L (≈ 9.82 µM)
- MIC [11]: 2 mg/L (≈ 4.91 µM)
- ED50 [12]: 16.9 mg/kg
- ED50 [13]: 8 mg/kg
- ED50 [14]: 8.79 mg/kg
- ED50 [15]: > 160 mg/kg
- ED50 [16]: 39.3 mg/kg
- Ratio ED50 [17]: 3.1
- Ratio ED50 [18]: 3
- MIC [19]: 32 mg/L (≈ 78.6 µM)
- MIC [20]: 0.015 mg/L (≈ 0.0368 µM)
- MIC [21]: 32 mg/L (≈ 78.6 µM)
- MIC [22]: 2 mg/L (≈ 4.91 µM)
- MIC [23]: 32 mg/L (≈ 78.6 µM)
- MIC [24]: 64 mg/L (≈ 157 µM)
- MIC [25]: 0.06 mg/L (≈ 0.147 µM)
- MIC [26]: 8 mg/L (≈ 19.6 µM)
- MIC [27]: 0.03 mg/L (≈ 0.0736 µM)
- MIC [28]: 0.25 mg/L (≈ 0.614 µM)
- MIC [29]: 0.125 mg/L (≈ 0.307 µM)
- MIC [30]: 0.5 mg/L (≈ 1.23 µM)
- MIC [31]: 2 mg/L (≈ 4.91 µM)
- MIC [32]: 1 mg/L (≈ 2.45 µM)
- MIC [33]: 32 mg/L (≈ 78.6 µM)
- MIC [34]: 64 mg/L (≈ 157 µM)
- MIC [35]: 0.06 mg/L (≈ 0.147 µM)
- MIC [36]: 32 mg/L (≈ 78.6 µM)
- MIC [37]: 16 mg/L (≈ 39.3 µM)
- MIC [38]: 0.06 mg/L (≈ 0.147 µM)
- MIC [39]: 32 mg/L (≈ 78.6 µM)
- MIC [40]: 0.03 mg/L (≈ 0.0736 µM)
- MIC [41]: 8 mg/L (≈ 19.6 µM)
- MIC [42]: 32 mg/L (≈ 78.6 µM)
- MIC [43]: 0.008 mg/L (≈ 0.0196 µM)
- MIC [44]: 32 mg/L (≈ 78.6 µM)
- MIC [45]: 32 mg/L (≈ 78.6 µM)
- MIC [46]: 32 mg/L (≈ 78.6 µM)
